Measured values published in PubChem BioAssay.
Activity calls are given as the source filed them.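 Rule for the calls, unless noted: active = mean duplicate potentiation above the buffer control mean plus 5 SD of buffer wells; inactive = the rest.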

How the values were obtained:
[1] = nonspecific flux increase, KCNQ1-free cells – parental CHO cells, counter-screen for KCNQ1 potentiator project (AID 493006;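 active = duplicate-averaged activation above buffer control mean plus 5 SD of those controls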); conditions: parental CHO-K1 cells, FluxOR thallium flux, at 10 µM; active compounds read high
Outline: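 Benchmarks – buffer and R-L3 controls · Assay system – untransfected host CHO-K1 cells with FluxOR thallium dye · Measure – fluorescence change ratio scaled 0% buffer, 100% R-L3 · Technique – kinetic thallium-flux fluorescence · Timing – overnight 37 °C plating, 90 min RT dye, 20 min compound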

[2] = target: Potassium voltage-gated channel subfamily KQT member 1 (Homo sapiens) (UniProt P51787); assay: enhancement of KCNQ1 channel thallium flux – FluxOR thallium flux, CHO cells, duplicates, confirmation (AID 493007;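 active = potentiation averaged over duplicate wells exceeding buffer-only control mean by more than 3 SD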;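 for outcome: cells depolarized by a potassium plus thallium sulfate stimulus after compound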); conditions: KCNQ1 cell line, FluxOR thallium flux fluorescence, at 10 µM; active compounds read high, % of reference activator effect, buffer zero
Chain of Potassium voltage-gated channel subfamily KQT member 1 (Homo sapiens) (P51787 whole entry, looked up): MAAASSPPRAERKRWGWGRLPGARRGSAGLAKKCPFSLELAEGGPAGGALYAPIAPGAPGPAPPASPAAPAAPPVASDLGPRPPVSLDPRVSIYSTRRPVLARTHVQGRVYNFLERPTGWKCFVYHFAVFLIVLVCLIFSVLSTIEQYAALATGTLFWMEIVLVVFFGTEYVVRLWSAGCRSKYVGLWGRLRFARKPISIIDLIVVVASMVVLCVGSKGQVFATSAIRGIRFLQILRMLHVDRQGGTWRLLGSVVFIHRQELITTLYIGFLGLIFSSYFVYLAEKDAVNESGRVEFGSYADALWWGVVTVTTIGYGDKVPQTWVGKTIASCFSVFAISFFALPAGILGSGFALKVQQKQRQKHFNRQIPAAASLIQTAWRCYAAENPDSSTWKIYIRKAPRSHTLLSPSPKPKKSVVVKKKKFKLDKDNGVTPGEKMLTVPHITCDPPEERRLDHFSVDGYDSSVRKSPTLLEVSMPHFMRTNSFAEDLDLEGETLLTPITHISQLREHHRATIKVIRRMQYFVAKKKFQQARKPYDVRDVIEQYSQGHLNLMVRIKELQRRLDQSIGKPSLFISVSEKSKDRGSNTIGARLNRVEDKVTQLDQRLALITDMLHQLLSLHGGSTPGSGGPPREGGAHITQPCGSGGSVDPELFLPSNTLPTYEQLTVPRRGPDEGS
Outline: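 Material: CHO cells stably expressing the KCNQ1 potassium channel / Times: dye 90 min then compound 20 min, both at room temperature / Detection: kinetic thallium influx fluorescence with FluxOR dye, 10 s baseline, 110 s post-stimulus / Benchmarks: buffer-only wells as 0% and R-L3 activator as 100% / Replicates: each compound tested in duplicate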

[3] = target: Potassium voltage-gated channel subfamily KQT member 2 (Rattus norvegicus) (UniProt O88943); assay: KCNQ2 thallium flux enhancement – KCNQ2-CHO-K1 cells, selectivity assay for KCNQ1 potentiator project (AID 493009); conditions: FluxOR thallium flux fluorescence, at 10 µM; active compounds read high, scaled: buffer 0, activator control 100;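 note: assay conditions were tuned for KCNQ1 rather than KCNQ2 modulators; signal is max minus min fluorescence divided by baseline after thallium stimulus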
Chain of Potassium voltage-gated channel subfamily KQT member 2 (Rattus norvegicus) (O88943 whole entry, looked up): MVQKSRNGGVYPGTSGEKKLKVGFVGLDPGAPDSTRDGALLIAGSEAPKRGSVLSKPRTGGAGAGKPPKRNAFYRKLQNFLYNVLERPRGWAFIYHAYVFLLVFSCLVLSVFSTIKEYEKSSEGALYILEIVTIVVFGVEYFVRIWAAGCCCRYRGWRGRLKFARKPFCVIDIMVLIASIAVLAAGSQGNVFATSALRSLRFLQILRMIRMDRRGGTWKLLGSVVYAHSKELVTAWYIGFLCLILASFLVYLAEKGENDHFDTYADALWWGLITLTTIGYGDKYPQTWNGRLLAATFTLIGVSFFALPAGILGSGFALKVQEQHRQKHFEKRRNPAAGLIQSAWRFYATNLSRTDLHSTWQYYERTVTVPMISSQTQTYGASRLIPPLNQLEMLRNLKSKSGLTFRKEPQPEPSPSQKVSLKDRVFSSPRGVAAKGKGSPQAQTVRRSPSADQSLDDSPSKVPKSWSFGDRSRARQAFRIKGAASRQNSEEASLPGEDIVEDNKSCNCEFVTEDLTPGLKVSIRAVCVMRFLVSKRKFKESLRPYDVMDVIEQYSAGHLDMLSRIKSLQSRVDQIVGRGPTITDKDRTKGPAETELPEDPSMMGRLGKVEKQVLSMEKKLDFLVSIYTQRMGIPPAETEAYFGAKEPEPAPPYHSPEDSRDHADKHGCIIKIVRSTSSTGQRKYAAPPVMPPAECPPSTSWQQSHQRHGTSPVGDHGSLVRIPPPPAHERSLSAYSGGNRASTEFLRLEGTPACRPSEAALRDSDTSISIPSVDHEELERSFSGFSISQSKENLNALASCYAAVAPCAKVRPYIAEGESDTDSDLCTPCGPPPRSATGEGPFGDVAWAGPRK

[4] = target: Potassium voltage-gated channel subfamily KQT member 1 (Homo sapiens) (UniProt P51787); assay: KCNQ1 activators by electrophysiology – IonWorks patch clamp, KCNQ1-CHO cells, orthogonal assay for KCNQ1 potentiator project, confirmation (AID 493184;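 active = current rise at least 3 SD above the untreated control mean in each of two repeat wells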); conditions: automated patch clamp current, at 10 µM; active compounds read high
Outline: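 Probe or stimulus: depolarizing pulse to +40 mV from -90 mV; Material: CHO cells carrying KCNQ1; Compound: one dose, 10 µM final; Signal: automated voltage clamp, amphotericin B perforated patch; Read-out basis: percent current increase versus pre-compound level; Buffer or medium: pH 7.4 external bath; Replication: duplicates.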

[5] = target: Potassium voltage-gated channel subfamily E member 1 (Homo sapiens) + Potassium voltage-gated channel subfamily KQT member 1 (Homo sapiens) (UniProt P15382+P51787); assay: KCNQ1-E1 channel activation – thallium flux, CHO-K1 KCNQ1/E1 cells, selectivity assay for KCNQ1 potentiator project, confirmation (AID 493186;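 active = mean duplicate activation above the buffer control mean plus 5 SD of those controls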); conditions: FluxOR thallium flux, at 10 µM; active compounds read high
Chain of Potassium voltage-gated channel subfamily E member 1 (Homo sapiens) + Potassium voltage-gated channel subfamily KQT member 1 (Homo sapiens) (P51787 whole entry, looked up): as the sequence (P51787 whole entry, looked up) above
Outline: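 system = KCNQ1/E1-expressing stable CHO-K1 cell line | doses = single compound concentration per well | times = dye 90 min, compound 20 min, room temperature | measured by = FluxOR Tl+ flux fluorescence, kinetic read | evaluation = fluorescence rise relative to baseline, as percent of R-L3 response above buffer | controls = buffer and R-L3 | replicates = duplicate wells per compound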

Question: Which results are given for `O=C(O)c1ccc2c(=O)n3cc(C(=O)c4ccccc4O)cc(Cl)c3nc2c1`?
Answer: outcome [1]: inactive; outcome [2]: inactive; outcome [3]: inactive; outcome [4]: inactive; outcome [5]: inactive

Question: Which outcome [1] does the source give for `O=c1c2ccccc2oc2cc(NCCCN3CCOCC3)ccc12` here?
Answer: inactive

Question: What about the potentiation [2] of the same molecule?
Answer: 29.5% (active)

Question: What about the outcome [3] of the same molecule?
Answer: inactive

Question: What about the outcome [4] of the same molecule?
Answer: inactive

Question: What about the outcome [5] of the same molecule?
Answer: inactive

Question: With `CCCCCCOc1ccc(N2C(=O)CC(N3CCN(C(=O)c4ccco4)CC3)C2=O)cc1` (stereo not given) as the molecule, how does the outcome [1] read?
Answer: inactive

Question: And the potentiation [2]?
Answer: 17.5% (active)

Question: And the outcome [3]?
Answer: inactive

Question: And the outcome [4]?
Answer: inactive

Question: And the outcome [5]?
Answer: inactive

Question: What does the source list for `C=CCNC(=S)Nc1sc2c(c1C(=O)OCC)CCN(C(=O)OCC)C2`?
Answer: outcome [1]: inactive; outcome [2]: inactive; outcome [3]: inactive; outcome [4]: inactive; outcome [5]: inactive

Question: Which outcome [1] does the source give for `CCOC(=O)SC1=N/C(=C\c2ccc(N(C)C)cc2)C(=O)S1` here?
Answer: inactive

Question: What about the outcome [2] of the same molecule?
Answer: inactive

Question: And the outcome [3]?
Answer: inactive

Question: What about the outcome [4] of the same molecule?
Answer: inactive

Question: And the activation [5]?
Answer: 15.3% (active)

Question: Which outcome [1] does the source give for `CC(C)Oc1cccc(C(=O)NC(=S)N2CCN(c3ccc(C(F)(F)F)cc3[N+](=O)[O-])CC2)c1` here?
Answer: inactive

Question: And the potentiation [2]?
Answer: 35.5% (active)

Question: And the potentiation [3]?
Answer: 144% (active)

Question: And the outcome [4]?
Answer: inactive

Question: And the outcome [5]?
Answer: inactive

Question: For `CCN(CC)CCSc1nc2ccccc2c(=S)n1-c1ccccc1`, which outcome [1] is on record?
Answer: inactive

Question: And the outcome [2]?
Answer: inactive

Question: And the outcome [3]?
Answer: inactive

Question: And the outcome [4]?
Answer: inactive

Question: And the outcome [5]?
Answer: inactive

Question: Which outcome [1] does the source give for `Cc1cc(/C=N/NC(=O)C(O)(c2ccccc2)c2ccccc2)c(C)n1-c1ccccc1` here?
Answer: inactive

Question: What about the outcome [2] of the same molecule?
Answer: inactive

Question: What about the outcome [3] of the same molecule?
Answer: inactive

Question: What about the outcome [4] of the same molecule?
Answer: inactive

Question: And the outcome [5]?
Answer: inactive

Question: What does the source list for `CS(=O)(=O)N1CCc2cc(-c3csc(NC(=O)C(c4ccccc4)c4ccccc4)n3)ccc21`?
Answer: outcome [1]: inactive; outcome [2]: inactive; outcome [3]: inactive; outcome [4]: inactive; outcome [5]: inactive

Question: Which results are given for `CCCCCCCCN1[C@@H](CC(C)=O)c2cc(C(F)(F)F)ccc2S1(=O)=O`?
Answer: outcome [1]: inactive; potentiation [2]: 60.5% (active); outcome [3]: inactive; outcome [4]: inactive; outcome [5]: inactive

Question: Which outcome [1] does the source give for `O=S(=O)(Nc1cccnc1)c1ccc(Cl)cc1` here?
Answer: inactive

Question: And the outcome [2]?
Answer: inactive

Question: And the outcome [3]?
Answer: inactive

Question: And the outcome [4]?
Answer: inactive

Question: What about the outcome [5] of the same molecule?
Answer: inactive

Question: Which outcome [1] does the source give for `S=c1[nH]c(-c2ccccc2)cn1/N=C/c1ccc(Br)cc1` here?
Answer: inactive

Question: And the outcome [2]?
Answer: inactive

Question: What about the outcome [3] of the same molecule?
Answer: inactive

Question: And the outcome [4]?
Answer: inactive

Question: What about the outcome [5] of the same molecule?
Answer: inactive

Question: Which results are given for `COc1cc(C(=O)CCN2CCC(c3ccccc3)C2)cc(OC)c1OC` (stereo not given)?
Answer: outcome [1]: inactive; outcome [2]: inactive; outcome [3]: inactive; outcome [4]: inactive; outcome [5]: inactive

Question: Which outcome [1] does the source give for `COc1ccc(-c2csc(N(CCCN(C)C)C(=O)c3ccccc3F)n2)cc1` here?
Answer: inactive

Question: And the outcome [2]?
Answer: inactive

Question: And the outcome [3]?
Answer: inactive

Question: And the outcome [4]?
Answer: inactive

Question: And the outcome [5]?
Answer: inactive

Question: With `CCN(CC)S(=O)(=O)c1cccc(C(=O)N/N=C/c2cccc(O)c2O)c1` as the molecule, how does the outcome [1] read?
Answer: inactive

Question: What about the outcome [2] of the same molecule?
Answer: inactive

Question: And the outcome [3]?
Answer: inactive

Question: And the outcome [4]?
Answer: inactive

Question: And the outcome [5]?
Answer: inactive

Question: What does the source list for `O=C(O)/C=C/C(=O)c1ccc2c(c1)CCc1ccccc1-2`?
Answer: outcome [1]: inactive; outcome [2]: inactive; outcome [3]: inactive; outcome [4]: inactive; outcome [5]: inactive

Question: Which outcome [1] does the source give for `COc1ccc(C(=O)NC(=S)N(C)C2CCCCC2)cc1Br` here?
Answer: inactive

Question: And the outcome [2]?
Answer: inactive

Question: And the outcome [3]?
Answer: inactive

Question: What about the outcome [4] of the same molecule?
Answer: inactive

Question: What about the outcome [5] of the same molecule?
Answer: inactive

Question: With `C=CCNC(=S)NNC(=O)COc1c(Cl)cc(Cl)cc1Cl` as the molecule, how does the outcome [1] read?
Answer: inactive

Question: And the outcome [2]?
Answer: inactive

Question: What about the outcome [3] of the same molecule?
Answer: inactive

Question: What about the outcome [4] of the same molecule?
Answer: inactive

Question: And the outcome [5]?
Answer: inactive

Question: For `N#Cc1ccc(Cl)cc1NC(=O)COC(=O)[C@H](CCC(N)=O)NC(=O)c1ccc(F)cc1`, which outcome [1] is on record?
Answer: inactive

Question: What about the outcome [2] of the same molecule?
Answer: inactive

Question: What about the outcome [3] of the same molecule?
Answer: inactive

Question: What about the outcome [4] of the same molecule?
Answer: inactive

Question: And the outcome [5]?
Answer: inactive

Question: Which outcome [1] does the source give for `CCOC(=O)Cn1c(C(=O)OCC)cc2sccc21` here?
Answer: inactive

Question: And the potentiation [2]?
Answer: 35.5% (active)

Question: What about the outcome [3] of the same molecule?
Answer: inactive

Question: What about the outcome [4] of the same molecule?
Answer: inactive

Question: What about the outcome [5] of the same molecule?
Answer: inactive

Question: With `COc1ccc(OCCCC(=O)NNC(=O)CCN2CCN(c3ccccc3)CC2)cc1` as the molecule, how does the outcome [1] read?
Answer: inactive

Question: And the potentiation [2]?
Answer: 19% (active)

Question: And the potentiation [3]?
Answer: 142% (active)

Question: And the outcome [4]?
Answer: inactive

Question: And the outcome [5]?
Answer: inactive

Question: Which outcome [1] does the source give for `O=C(NNC(=S)NC(=O)c1ccc(Br)cc1)c1cccc([N+](=O)[O-])c1` here?
Answer: inactive

Question: And the outcome [2]?
Answer: inactive

Question: And the outcome [3]?
Answer: inactive

Question: And the outcome [4]?
Answer: inactive

Question: What about the outcome [5] of the same molecule?
Answer: inactive

Question: With `Cc1cccc(NC(=O)c2cccc(NC(=O)Cc3cccs3)c2)c1` as the molecule, how does the outcome [1] read?
Answer: inactive

Question: What about the potentiation [2] of the same molecule?
Answer: 17.5% (active)

Question: And the outcome [3]?
Answer: inactive

Question: What about the outcome [4] of the same molecule?
Answer: inactive

Question: And the outcome [5]?
Answer: inactive

Question: With `CC1=NOC(=O)/C1=C\c1ccc(-c2ccc(Cl)cc2Cl)o1` as the molecule, how does the outcome [1] read?
Answer: inactive

Question: What about the outcome [2] of the same molecule?
Answer: inactive

Question: And the outcome [3]?
Answer: inactive

Question: What about the outcome [4] of the same molecule?
Answer: inactive

Question: What about the outcome [5] of the same molecule?
Answer: inactive

Question: What does the source list for `CCN1CCN(C(c2ccccn2)c2c(NC(=O)c3ccccc3)sc(C)c2C)CC1` (stereo not given)?
Answer: outcome [1]: inactive; outcome [2]: inactive; outcome [3]: inactive; outcome [4]: inactive; outcome [5]: inactive

Question: For `Cc1ccc2[nH]c(=O)c(CN(CCCN(C)C)C(=S)NCCc3ccccc3)cc2c1`, which outcome [1] is on record?
Answer: inactive

Question: What about the outcome [2] of the same molecule?
Answer: inactive

Question: What about the outcome [3] of the same molecule?
Answer: inactive

Question: What about the outcome [4] of the same molecule?
Answer: inactive

Question: What about the outcome [5] of the same molecule?
Answer: inactive

Question: Which results are given for `CCOC(=O)C1CCCN(C(=O)Cn2sc3nc(C)cc(C)c3c2=O)C1` (stereo not given)?
Answer: outcome [1]: inactive; outcome [2]: inactive; outcome [3]: inactive; outcome [4]: inactive; outcome [5]: inactive

Question: What does the source list for `CC(=O)c1cccc(OCc2cc(C(=O)N(C)C(C)c3ccccn3)no2)c1` (stereo not given)?
Answer: outcome [1]: inactive; outcome [2]: inactive; outcome [3]: inactive; outcome [4]: inactive; outcome [5]: inactive

Question: With `O=C(NC1(O)C(=O)c2ccccc2C1=O)c1ccc(C(F)(F)F)cc1` as the molecule, how does the outcome [1] read?
Answer: inactive

Question: And the outcome [2]?
Answer: inactive

Question: And the potentiation [3]?
Answer: 148% (active)

Question: What about the outcome [4] of the same molecule?
Answer: inactive

Question: What about the outcome [5] of the same molecule?
Answer: inactive

Question: Which outcome [1] does the source give for `Cc1cccc(NC(=S)c2nc3ccccc3s2)c1` here?
Answer: inactive

Question: And the potentiation [2]?
Answer: 146% (active)

Question: What about the potentiation [3] of the same molecule?
Answer: 219% (active)

Question: And the outcome [4]?
Answer: inactive

Question: And the outcome [5]?
Answer: inactive
